The list is not random: actives were taken first. Their share in the collection is about 1.9%.
CHRM5 PAM – human M5 muscarinic receptor positive allosteric modulators, primary screen, CHO-K1 cells, Fluo-8 calcium fluorescence; 360,000 compounds, 0.3% hits; activation, % at 3 µM; Muscarinic acetylcholine receptor M5 (Homo sapiens), P08912; CHO-K1 hM5, ACh EC20 PAM; 0% = ACh EC20, 100% = ACh EC100;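 active means activation above the run cutoff, the mean activation of all test compounds plus 3 SD, cut at about 18% in these data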
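System – CHO-K1 hM5 cells · Compound – 3 µM, single dose · Incubation – compound preincubation 140 s before EC20 acetylcholine addition · Technique – Fluo-8 calcium fluorescence · Measure – Max/basal fluorescence ratio as % of EC20–EC100 ACh window · Benchmarks – low control EC20 acetylcholine (0%), high control EC100 acetylcholine (100%) · Replication – singlicate, one well per test compound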
M5 ag – human M5 muscarinic receptor agonists, primary screen, CHO-K1 cells, Fluo-8 calcium fluorescence. Muscarinic acetylcholine receptor M5 (Homo sapiens), P08912. CHO-K1 hM5 cells; 0% DMSO wells, 100% maximal acetylcholine response. activation, % at 3 µM. 360,000 compounds, 0.19% hits. AID 624037, 2012;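 active means activation above the run's mean over test compounds plus 3 SD, cut at about 23% in these data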;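 further: signal is peak over basal fluorescence ratio across the kinetic read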
CHRM4 PAM – human M4 muscarinic receptor positive allosteric modulators, primary screen, CHO-K1 cells, Fluo-8 calcium fluorescence; 360,000 compounds, 0.4% hits; Muscarinic acetylcholine receptor M4 (Homo sapiens), P08173; CHO-K1 hM4/Gqi5, ACh EC20; 0% = ACh EC20, 100% = maximal ACh; activation, % at 3 µM; AID 624126, 2012;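 active means activation above its plate's cutoff, the mean activation of sample wells plus 3 SD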
Target sequence (P08173 whole entry, looked up): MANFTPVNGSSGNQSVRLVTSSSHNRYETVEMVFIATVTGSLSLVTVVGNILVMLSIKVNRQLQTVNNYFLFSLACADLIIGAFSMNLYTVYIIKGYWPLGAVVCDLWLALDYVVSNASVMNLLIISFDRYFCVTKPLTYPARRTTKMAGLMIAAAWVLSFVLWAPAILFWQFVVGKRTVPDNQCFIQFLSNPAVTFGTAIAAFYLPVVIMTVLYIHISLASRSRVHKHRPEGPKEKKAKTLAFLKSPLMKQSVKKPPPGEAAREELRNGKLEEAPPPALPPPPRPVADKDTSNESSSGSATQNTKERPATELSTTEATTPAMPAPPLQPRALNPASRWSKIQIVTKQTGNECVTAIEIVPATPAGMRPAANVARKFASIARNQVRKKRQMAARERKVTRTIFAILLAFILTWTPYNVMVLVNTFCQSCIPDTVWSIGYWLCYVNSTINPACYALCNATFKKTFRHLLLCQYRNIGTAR
CHRM4 agonist – human M4 muscarinic receptor agonists, primary screen, CHO-K1 cells, Fluo-8 calcium fluorescence | Muscarinic acetylcholine receptor M4 (Homo sapiens), P08173 | AID 624127, 2012 | 360,000 compounds, 0.14% hits | activation, % at 3 µM | CHO-K1 hM4/Gqi5; vehicle 0%, full acetylcholine response 100%;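 active means activation above the run mean over all test wells plus 3 SD, cut at about 32% in these data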;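 further: peak over basal fluorescence ratio per well then scaled between controls; 0% = DMSO wells and 100% = acetylcholine at EC100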
M5 antag – human M5 muscarinic receptor antagonists, primary screen, CHO cells, Fluo-8 calcium fluorescence | Muscarinic acetylcholine receptor M5 (Homo sapiens), P08912 | CHO-hM5 cells, ACh EC80 | inhibition, % at 3 µM | 360,000 compounds, 0.59% hits | AID 624040, 2012;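 active means inhibition above a per-plate cutoff, the mean of that plate's test compounds plus 3 SD, cut at about 27% in these data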;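 further: 0% = acetylcholine EC80 with DMSO and 100% = DMSO without agonist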
M4 antag – human M4 muscarinic receptor antagonists, primary screen, CHO cells, Fluo-8 calcium fluorescence; inhibition, % at 3 µM; Muscarinic acetylcholine receptor M4 (Homo sapiens), P08173; AID 624125, 2012; 360,000 compounds, 0.73% hits; CHO-hM4 cells, ACh EC80;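 active means inhibition above its plate's cutoff, the mean inhibition of sample wells plus 3 SD, cut at about 27% in these data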;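 further: 0% = acetylcholine EC80 with DMSO and 100% = DMSO without agonist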
Numbers without * were called inactive; ! = not confirmed by another sample.

SMILES	CHRM5 PAM	M5 ag	CHRM4 PAM	CHRM4 agonist	M5 antag	M4 antag
O=C(Nc1ccc([N+](=O)[O-])cc1)Nc1ccc(OC(F)F)c(Cl)c1	-19.4	8.1	-12.6	11.1	32.7*	16.8
Nc1nc(SCc2ccccc2[N+](=O)[O-])c2ncn(Cc3ccccc3)c2n1	-13.7	-4.4	-9.3	4.7	20.3	40.3*
COc1cccc(NC(=O)C2CC(=O)N(Cc3ccco3)C2)c1 (stereo not drawn)	1.5	-0.1	21.4*	2.1	-5.5	-5.7
COc1ccc(C2=Nn3c(nnc3-c3ccccc3Cl)SC2)cc1OCC1CC1	-24.2	-10.2	-2.1	3.4	16.5	17.3
Cc1c(C(=O)NCc2ccccc2)oc2ccc(S(=O)(=O)N3CCC4(CC3)OCCO4)cc12	-13.5	5.4	-8.3	9.7	11.5	11.5
CCN1CCN(CCC(=O)Nc2ccc(Br)c(C)c2)CC1	20.0*	-6.3	-0.2	4.7	-13.0	-18.5
C[C@H](NC(=O)c1nc[nH]c1C(=O)NCc1ccc(CNC(=O)OC(C)(C)C)cc1)C(=O)OCc1ccccc1	-39.3	2.2	-12.6	24.1	29.3*	49.7*
C=C1C(=O)C23C(O)C1CCC2C12CCCC(C)(COC(C)=O)C1C(O)C3(O)OC2 (stereo not drawn)	-5.5	3.5	-7.4	2.8	10.8	42.0*
Cc1ccnc(NS(=O)(=O)c2ccc(NC(=O)c3ccc(N4C(=O)CCC4=O)cc3)cc2)n1	6.3	4.2	6.1	0.1	-4.7	4.4
CS(=O)(=O)c1ccccc1-c1nnc(NC(=O)c2ccco2)o1	0.3	-0.1	-4.2	0.2	-3.2	39.4*
CCOc1ccc(NC(=O)CN(C)C2=NS(=O)(=O)c3ccccc32)cc1	-0.2	-0.1	1.7	1.0	-0.4	-1.4
CN(C)c1ccc(CNS(=O)(=O)c2ccc3c(c2)C(C)(C)C(=O)N3C)cc1	-9.5	1.0	1.8	3.2	0.3	2.4
O=C(Cc1ccc(NC(=O)C2CCN(C(=O)C3CCCCC3)CC2)cc1)Nc1ccc(C(=O)N2CCOCC2)cc1	-1.3	1.6	3.7	0.1	-1.6	-7.9
Cc1[nH]nc(-c2ccc(OCc3cnn(-c4ccccc4)c3)cc2O)c1Oc1ccccc1F	-1.0	1.6	23.7*	1.7	-6.0	-0.7
COc1ccc(/C=C2\SC(=S)N(CCCC(=O)N3CCN(C)CC3)C2=O)cc1	33.1*	6.1	-3.3	10.2	10.8	-8.9
CC1(C(=O)NS(=O)(=O)c2cccc(OC(F)F)c2)CCN1C(=O)c1ccco1 (stereo not drawn)	-0.6	0.8	0.1	0.9	0.8	8.7
COc1ccc(NS(=O)(=O)c2ccc3c(c2)NC(=O)CO3)c(OC)c1	9.8	3.0	-2.8	2.0	5.9	2.3
O=C(Nc1ccc2c(c1)OCO2)c1cc(C2CCCCN2S(=O)(=O)c2cccs2)on1 (stereo not drawn)	0.1	-1.6	-2.5	2.8	0.7	2.5
Cc1oc2c(CN3CCCCC3)c(O)ccc2c(=O)c1-c1ccc(Br)cc1	-3.5	-5.9	-14.3	0.3	2.3	29.8*
CC(=O)c1cn(CCOc2ccccc2C)c2ccccc12	-15.8	8.2	-12.5	13.7	28.9*	25.6
CC(C)(C)c1ccc(S(=O)(=O)N2C=CC(C(F)(F)F)=NCC2)cc1	-3.6	0.1	4.1	3.2	-9.7	-3.4
COc1cc(C(=O)N(CCN(C)C)CC2CCCN(Cc3ccccc3F)C2)ccc1C (stereo not drawn)	3.5	-6.2	-1.6	1.3	-2.2	1.8
COCCNc1oc(Cc2cccc3ccccc23)nc1C#N	2.2	-3.8	0.5	1.6	8.9	-7.9
C[C@@H]1CN([C@H](C)CO)C(=O)c2cc(NC(=O)Nc3ccc(C(F)(F)F)cc3)ccc2O[C@H]1CN(C)S(=O)(=O)c1cccs1	1.7	-0.5	0.2	1.1	5.6	-0.9
Cc1noc(NS(=O)(=O)c2ccc(NC(=O)/C=C/c3ccc(Br)cc3)cc2)c1C	15.8	2.4	15.6*	-0.4	-22.5	-6.2
SMILES	CHRM5 PAM	M5 ag	CHRM4 PAM	CHRM4 agonist	M5 antag	M4 antag
Cc1noc(C)c1C(=O)OCC(=O)Nc1ccc(S(N)(=O)=O)cc1	-1.5	0.3	8.2	0.3	8.9	-8.9
CC(C)NC(=O)C1(C)CN(S(C)(=O)=O)CC(=O)N1Cc1cccs1 (stereo not drawn)	9.9	2.0	25.1*	2.0	-11.3	-3.0
CC(NC(=O)Nc1cccc(Cl)c1)C(c1cccs1)N1CCCC1 (stereo not drawn)	-2.4	-0.1	-1.6	9.1	8.8	3.4
Clc1ccccc1OCc1nnc(-c2ccccc2Br)o1	-2.1	-3.4	-0.5	0.2	1.1	8.7
CCOC(=O)C1CCN(C(=O)CCCN2C(=O)c3ccccc3C2=O)CC1	10.2	-5.4	5.8	1.4	7.9	-5.4
Oc1nc(-c2ccc(Cl)cc2)n2ccncc12	-1.4	-3.9	-0.3	0.9	11.4	-5.2
CCN1CCN(c2ccc(NC(=O)c3ccc(Cl)c(S(=O)(=O)N4CCCC4)c3)cc2)CC1	-36.6	-7.6	-13.2	7.9	55.9*	47.9*
Cc1cc(C)cc(SCc2noc(C(=O)NCCC(C)C)c2C(=O)NCCC(C)C)c1	-3.1	0.1	8.8	1.9	8.0	7.1
COc1ccc(C(C(=O)NC2CCCCC2)N(CC2CCCO2)C(=O)C2COc3ccccc3O2)cc1OC (stereo not drawn)	33.4*	-2.9	12.6	1.0	-16.1	-12.2
CSc1ccc(C(O)c2ncc(-c3ccccc3Cl)[nH]2)cc1 (stereo not drawn)	-5.1	2.2	2.6	2.7	-1.7	-12.3
COc1ccc(C2Oc3ccccc3N2C(C)=O)cc1 (stereo not drawn)	1.3	-1.6	-1.2	0.9	11.3	31.1*
CCOC(=O)C1(C)CCN1C(=O)c1cccc2ccccc12 (stereo not drawn)	1.6	0.9	-4.8	0.9	-0.5	9.1
CN1CCN(C(c2ccccc2)c2ccc(Cl)cc2)CC1 (stereo not drawn)	-19.0	-0.3	-17.2	4.6	21.0	24.0
COc1ccc(Cl)cc1NC(=O)CN(C)C(=O)c1cc(-c2ccncc2)nc2ccccc12	-25.1	2.8	-13.8	32.8*	27.4*	13.4
CCOc1ccc(NC(=O)Cn2nnc(-c3ccc(C(N)=O)cc3)n2)cc1S(=O)(=O)N1CCCC1	-5.7	1.6	0.7	0.8	10.1	6.3

Screening results deposited in PubChem by The Scripps Research Institute Molecular Screening Center.
